In brackets after ≈: the same amount, converted by molar mass. Starred links: 1 amine or outer side, 2 acyl side, 3 side chain; linkers in the order of their positions; H or OH if unused. Non-standard residues stand in square brackets, D forms with d. Residues, ends and D or L forms follow the SMILES beside them. Groups on a side chain read outwards from the residue. *: point of attachment. X1 = CCCCCC[C@@H](OC[C@@H](C)N[*:1])[C@@H](C)C(=O)[*:2]; X16 = CCCC[C@@H](C(=O)[*:2])N(CCCC)CCN[*:1]; Gly(cHept) = N[C@H](C(=O)O)C1CCCCCC1; Propyl(3-guanidino) = N=C(N)NCCC*; aThr = C[C@H](O)[C@H](N)C(=O)O; NMeL = CN[C@@H](CC(C)C)C(=O)O; Chg = N[C@H](C(=O)O)C1CCCCC1; NMeNva = CCC[C@H](NC)C(=O)O; Propyl(3-NMe2) = CN(C)CCC*; X13 = N[C@H]1C[C@H](N*)C1; hSer = N[C@@H](CCO)C(=O)O; X14 = NCCN1CC[C@H](*)C1; Dap = NC[C@H](N)C(=O)O; Propyl(3-NH2) = NCCC*; CO = O=C([*:1])[*:2]; NH(CH2)3NH2 = NCCCN*; X15 = O=C(O)CCCNCCC*; X12 = NCC(CN)*; X11 = NCCCC*
Legend:
[1] = Lipophilicity, logD of the compound at pH 7.4; conditions: buffer
Escherichia coli = assay: Inhibition of LspA in Escherichia coli CFT073imp4213 harboring outer membrane-permeable mutant assessed as inhibition of bacterial growth
In short: (§1)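 Read-out is the minimum inhibitory concentration, reported in µM.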

Escherichia coli CFT073 = assay: Inhibition of LspA in wild type Escherichia coli CFT073 assessed as inhibition of bacterial growth; in short: as §1
[2] = Growth inhibition of Staphylococcus aureus USA300

Row | Structure (SMILES) | logD ([1]; pH 7.4, logD) | MIC (Escherichia coli) | MIC (Escherichia coli CFT073) | MIC [2] | logD ([1]; pH 7.4)
1 | CCCCCCCCCC[C@H]1OC(=O)CNC(=O)[C@H]([C@H](C)O)NC(=O)[C@H](CN)NC(=O)[C@H]([C@H](C)CC)NC(=O)[C@H](CC(C)C)N(C)C(=O)[C@@H]1C | 4.6 | 0.011 µM (≈ 0.00782 µg/mL) | 2.1 µM (≈ 1.49 µg/mL) | 15 µM (≈ 10.7 µg/mL) | 
2 | CCC[C@H]1C(=O)N[C@@H](C2CCCCCC2)C(=O)N[C@@H](CN)C(=O)N[C@@H]([C@H](C)O)C(=O)NCC(=O)O[C@H](CC2CC3(CCC3)C2)[C@@H](C)C(=O)N1C | 2.9 | 0.009 µM (≈ 0.00634 µg/mL) | 0.78 µM (≈ 0.55 µg/mL) | 50 µM (≈ 35.2 µg/mL) | 
3 | CCCCCC[C@H]1OC[C@@H](C)NC(=O)[C@H](CC(=O)NCCCN)NC(=O)[C@H](CN)NC(=O)[C@H](C2CCCCCC2)NC(=O)[C@H](CCC)N(C)C(=O)[C@@H]1C (cyclo(D(NH(CH2)3NH2)[X1][NMeNva][Gly(cHept)][Dap])) | 1.3 | 0.39 µM (≈ 0.293 µg/mL) | 18 µM (≈ 13.5 µg/mL) | 100 µM (≈ 75.1 µg/mL) | 
4 | CCCCCC[C@H]1OC[C@@H](C)NC(=O)[C@H](COCCCN)NC(=O)[C@H](CN)NC(=O)[C@H](C2CCCCC2)NC(=O)[C@H](CC(C)C)N(C)C(=O)[C@@H]1C (cyclo([Chg][Dap]S(Propyl(3-NH2))[X1][NMeL])) | 1.5 | 0.28 µM (≈ 0.203 µg/mL) | 11 µM (≈ 7.96 µg/mL) | 100 µM (≈ 72.4 µg/mL) | 
5 | CCCCCC[C@H]1OC[C@@H](C)NC(=O)[C@H](COCCCN(C)C)NC(=O)[C@H](CN)NC(=O)[C@H](C2CCCCC2)NC(=O)[C@H](CC(C)C)N(C)C(=O)[C@@H]1C (cyclo([Chg][Dap]S(Propyl(3-NMe2))[X1][NMeL])) | 2.1 | 0.39 µM (≈ 0.293 µg/mL) | 25 µM (≈ 18.8 µg/mL) | 100 µM (≈ 75.2 µg/mL) | 
6 | CCCCCC[C@H]1OC[C@@H](C)NC(=O)[C@H](COCCCNC(=N)N)NC(=O)[C@H](CN)NC(=O)[C@H](C2CCCCC2)NC(=O)[C@H](CC(C)C)N(C)C(=O)[C@@H]1C (cyclo([Chg][Dap]S(Propyl(3-guanidino))[X1][NMeL])) | 2 | 0.2 µM (≈ 0.153 µg/mL) | 4.4 µM (≈ 3.37 µg/mL) | 5 µM (≈ 3.83 µg/mL) | 
7 | CCCCCC[C@H]1OC[C@@H](C)NC(=O)[C@H](COCCCCN)NC(=O)[C@H](CN)NC(=O)[C@H](C2CCCCC2)NC(=O)[C@H](CC(C)C)N(C)C(=O)[C@@H]1C (cyclo([Chg][Dap]S(X11)[X1][NMeL])) | 1.7 | 0.18 µM (≈ 0.133 µg/mL) | 7 µM (≈ 5.17 µg/mL) | 56 µM (≈ 41.3 µg/mL) | 
8 | CCCC[C@H]1C(=O)N(C)[C@@H](CC(C)C)C(=O)N[C@@H](C2CCCCC2)C(=O)N[C@@H](CN)C(=O)N[C@@H]([C@H](C)O)C(=O)NCCN1CCCC (cyclo([Chg][Dap][aThr][X16][NMeL])) |  | 0.1 µM (≈ 0.0666 µg/mL) | 6.3 µM (≈ 4.2 µg/mL) | 100 µM (≈ 66.6 µg/mL) | 
9 | CCCCCC[C@H]1OC[C@@H](C)NC(=O)[C@H](COCCCCN)NC(=O)[C@H](CN)NC(=O)[C@H](C2CCCCCC2)NC(=O)[C@H](CCC)N(C)C(=O)[C@@H]1C (cyclo([Dap]S(X11)[X1][NMeNva][Gly(cHept)])) | 1.8 | 0.14 µM (≈ 0.103 µg/mL) | 6.3 µM (≈ 4.65 µg/mL) | 71 µM (≈ 52.4 µg/mL) | 
10 | CCCCCC[C@H]1OC[C@@H](C)NC(=O)[C@H](COC(CN)CN)NC(=O)[C@H](CN)NC(=O)[C@H](C2CCCCCC2)NC(=O)[C@H](CCC)N(C)C(=O)[C@@H]1C (cyclo([Dap]S(X12)[X1][NMeNva][Gly(cHept)])) | 1.1 | 0.55 µM (≈ 0.406 µg/mL) | 3.1 µM (≈ 2.29 µg/mL) | 50 µM (≈ 37 µg/mL) | 
11 | CCCCCC[C@H]1OC[C@@H](C)NC(=O)[C@H](CO[C@H]2CCN(CCN)C2)NC(=O)[C@H](CN)NC(=O)[C@H](C2CCCCCC2)NC(=O)[C@H](CCC)N(C)C(=O)[C@@H]1C (cyclo([Dap]S(X14)[X1][NMeNva][Gly(cHept)])) | 1.6 | 0.2 µM (≈ 0.156 µg/mL) | 6.3 µM (≈ 4.91 µg/mL) | 100 µM (≈ 77.9 µg/mL) | 
12 | CCCCCC[C@H]1OC[C@@H](C)NC(=O)[C@H](COCCCNCCCC(=O)O)NC(=O)[C@H](CN)NC(=O)[C@H](C2CCCCCC2)NC(=O)[C@H](CCC)N(C)C(=O)[C@@H]1C (cyclo([Dap]S(X15)[X1][NMeNva][Gly(cHept)])) |  | 0.78 µM (≈ 0.632 µg/mL) | 100 µM (≈ 81 µg/mL) | > 100 µM | 
13 | CCCCCC[C@H]1OC[C@@H](C)NC(=O)[C@H](CNC(=O)N[C@H]2C[C@H](N)C2)NC(=O)[C@H](CN)NC(=O)[C@H](C2CCCCCC2)NC(=O)[C@H](CCC)N(C)C(=O)[C@@H]1C (cyclo([Dap][Dap]([CO-X13])[X1][NMeNva][Gly(cHept)])) | 1.5 | 0.39 µM (≈ 0.303 µg/mL) | 12 µM (≈ 9.34 µg/mL) | 71 µM (≈ 55.2 µg/mL) | 
14 | CCCCCC[C@H]1OC[C@@H](C)NC(=O)[C@H](CCOCCCN)NC(=O)[C@H](CN)NC(=O)[C@H](C2CCCCCC2)NC(=O)[C@H](CCC)N(C)C(=O)[C@@H]1C (cyclo([Dap][hSer](Propyl(3-NH2))[X1][NMeNva][Gly(cHept)])) | 1.7 | 0.2 µM (≈ 0.148 µg/mL) | 8.8 µM (≈ 6.49 µg/mL) | 100 µM (≈ 73.8 µg/mL) | 
15 | CCC[C@H]1C(=O)N[C@@H](C2CCCCCC2)C(=O)N[C@@H](CN)C(=O)N[C@@H]([C@H](C)O)C(=O)NCC(=O)O[C@H](CC2CC3CCC2C3)[C@@H](C)C(=O)N1C (stereo in doubt; 26) | 2.8 |  |  | 100 µM (≈ 70.5 µg/mL) | 
16 | CCC[C@H]1C(=O)N[C@@H](C2CCCCCC2)C(=O)N[C@@H](CN)C(=O)N[C@@H]([C@H](C)O)C(=O)NCC(=O)O[C@H](CC2CC3CCC2C3)[C@@H](C)C(=O)N1C (stereo in doubt; 27) |  |  |  |  | 2.9

Source: ChEMBL document CHEMBL4665734, “Optimization of globomycin analogs as novel gram-negative antibiotics” (Bioorg Med Chem Lett, 2020)
